Measurements from ChEMBL document CHEMBL1122634 (J Med Chem, 1984).

What was measured:
[1] = tested on: Rattus norvegicus; experiment: In vivo adrenals distribution of [11C]-labeled compound in Fisher rat 10 min after injection via caudal vein along with 18 ug of unlabeled estradiol.; format: ADME, organism-based, Adrenal gland; conditions: iv
Method in brief: (§1)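 Immature female Fisher rats, 3-4 weeks old, about 50 g. Tracer was HPLC-purified, dried, redissolved in ethanol and diluted in saline. […] Animals were killed by cardiac puncture at 10 min and tissues counted. Values are % injected dose/g normalized to 100 g body weight, mean ± SD of five rats. Rats were paired (with/without carrier) and compared by paired Student's t test.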

[2] = tested on: Rattus norvegicus; experiment: In vivo spleen distribution of [11C]-labeled compound in Fisher rat 10 min after injection via caudal vein along with 18 ug of unlabeled estradiol.; format: ADME, organism-based; conditions: iv; method in brief: as §1
[3] = species on record: Rattus norvegicus; experiment: (§2) Tissue to blood ratio 10 min after injection of compound; format: functional
Method in brief: (§3)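 Immature female Fisher rats, about 50 g. […] Rats were killed at 10 min and tissue and blood radioactivity counted. Results are tissue-to-blood ratios, mean ± SD of five rats, compared between paired animals by paired Student's t test (p < 0.05 significant).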

[4] = species on record: Rattus norvegicus; experiment: (§4) Tissue to blood ratio 10 min after injection of compound & Estradiol; format: functional; method in brief: as §3
[5] = species on record: Rattus norvegicus; experiment: as §4; format: functional; method in brief: as §3; remark: listed apart in the source
[6] = tested on: Rattus norvegicus; experiment: In vivo uterus distribution of [11C]-labeled compound in Fisher rat 10 min after injection via caudal vein along with 18 ug of unlabeled estradiol.; format: ADME, organism-based; conditions: iv; method in brief: as §1
[7] = species on record: Rattus norvegicus; experiment: as §4; format: functional; method in brief: as §3; remark: listed apart in the source
[8] = tested on: Rattus norvegicus; experiment: In vivo blood distribution of [11C]-labeled compound in Fisher rat 10 min after injection via caudal vein.; format: ADME, organism-based; conditions: iv; method in brief: as §1
[9] = tested on: Rattus norvegicus; experiment: In vivo kidneys distribution of [11C]-labeled compound in Fisher rat 10 min after injection via caudal vein along with 18 ug of unlabeled estradiol.; format: ADME, organism-based, Kidney; conditions: iv; method in brief: as §1
[10] = species on record: Rattus norvegicus; experiment: as §4; format: functional; method in brief: as §3; remark: listed apart in the source
[11] = species on record: Rattus norvegicus; experiment: as §2; format: functional; method in brief: as §3; remark: listed apart in the source
[12] = species on record: Rattus norvegicus; experiment: as §4; format: functional; method in brief: as §3; remark: listed apart in the source
[13] = tested on: Rattus norvegicus; experiment: In vivo muscle distribution of [11C]-labeled compound in Fisher rat 10 min after injection via caudal vein.; format: ADME, organism-based, Muscle tissue; conditions: iv; method in brief: as §1
[14] = tested on: Rattus norvegicus; experiment: In vivo lung distribution of [11C]-labeled compound in Fisher rat 10 min after injection via caudal vein along with 18 ug of unlabeled estradiol.; format: ADME, organism-based; conditions: iv; method in brief: as §1
[15] = tested on: Rattus norvegicus; experiment: In vivo uterus distribution of [11C]-labeled compound in Fisher rat 10 min after injection via caudal vein.; format: ADME, organism-based; conditions: iv; method in brief: as §1
[16] = species on record: Rattus norvegicus; experiment: as §2; format: functional; method in brief: as §3; remark: listed apart in the source
[17] = species on record: Rattus norvegicus; experiment: as §2; format: functional; method in brief: as §3; remark: listed apart in the source
[18] = species on record: Rattus norvegicus; experiment: as §4; format: functional; method in brief: as §3; remark: listed apart in the source
[19] = tested on: Rattus norvegicus; experiment: In vivo ovaries distribution of [11C]-labeled compound in Fisher rat 10 min after injection via caudal vein.; format: ADME, organism-based, Female gonad; conditions: iv; method in brief: as §1
[20] = species on record: Rattus norvegicus; experiment: as §2; format: functional; method in brief: as §3; remark: listed apart in the source
[21] = tested on: Rattus norvegicus; experiment: In vivo adrenals distribution of [11C]-labeled compound in Fisher rat 10 min after injection via caudal vein.; format: ADME, organism-based, Adrenal gland; conditions: iv; method in brief: as §1
[22] = tested on: Rattus norvegicus; experiment: In vivo liver distribution of [11C]-labeled compound in Fisher rat 10 min after injection via caudal vein.; format: ADME, organism-based; conditions: iv; method in brief: as §1
[23] = tested on: Rattus norvegicus; experiment: In vivo kidneys distribution of [11C]-labeled compound in Fisher rat 10 min after injection via caudal vein.; format: ADME, organism-based, Kidney; conditions: iv; method in brief: as §1
[24] = tested on: Rattus norvegicus; experiment: In vivo blood distribution of [11C]-labeled compound in Fisher rat 10 min after injection via caudal vein along with 18 ug of unlabeled estradiol.; format: ADME, organism-based; conditions: iv; method in brief: as §1
[25] = tested on: Rattus norvegicus; experiment: In vivo liver distribution of [11C]-labeled compound in Fisher rat 10 min after injection via caudal vein along with 18 ug of unlabeled estradiol.; format: ADME, organism-based; conditions: iv; method in brief: as §1
[26] = species on record: Rattus norvegicus; experiment: as §2; format: functional; method in brief: as §3; remark: listed apart in the source
[27] = tested on: Rattus norvegicus; experiment: In vivo muscle distribution of [11C]-labeled compound in Fisher rat 10 min after injection via caudal vein along with 18 ug of unlabeled estradiol.; format: ADME, organism-based, Muscle tissue; conditions: iv; method in brief: as §1
[28] = species on record: Rattus norvegicus; experiment: as §4; format: functional; method in brief: as §3; remark: listed apart in the source
[29] = tested on: Rattus norvegicus; experiment: In vivo lung distribution of [11C]-labeled compound in Fisher rat 10 min after injection via caudal vein.; format: ADME, organism-based; conditions: iv; method in brief: as §1
[30] = species on record: Rattus norvegicus; experiment: as §4; format: functional; method in brief: as §3; remark: listed apart in the source
[31] = tested on: Rattus norvegicus; experiment: In vivo ovaries distribution of [11C]-labeled compound in Fisher rat 10 min after injection via caudal vein along with 18 ug of unlabeled estradiol.; format: ADME, organism-based, Female gonad; conditions: iv; method in brief: as §1
[32] = species on record: Rattus norvegicus; experiment: as §2; format: functional; method in brief: as §3; remark: listed apart in the source
[33] = species on record: Rattus norvegicus; experiment: as §2; format: functional; method in brief: as §3; remark: listed apart in the source
[34] = tested on: Rattus norvegicus; experiment: In vivo spleen distribution of [11C]-labeled compound in Fisher rat 10 min after injection via caudal vein.; format: ADME, organism-based; conditions: iv; method in brief: as §1
[35] = species on record: Rattus norvegicus; experiment: as §4; format: functional; method in brief: as §3; remark: listed apart in the source
[36] = species on record: Rattus norvegicus; experiment: as §4; format: functional; method in brief: as §3; remark: listed apart in the source
[37] = species on record: Rattus norvegicus; experiment: as §2; format: functional; method in brief: as §3; remark: listed apart in the source
[38] = species on record: Rattus norvegicus; experiment: as §4; format: functional; method in brief: as §3; remark: listed apart in the source
[39] = species on record: Rattus norvegicus; experiment: as §2; format: functional; method in brief: as §3; remark: listed apart in the source
[40] = species on record: Rattus norvegicus; experiment: as §2; format: functional; method in brief: as §3; remark: listed apart in the source
[41] = species on record: Rattus norvegicus; experiment: as §4; format: functional; method in brief: as §3; remark: listed apart in the source
[42] = species on record: Rattus norvegicus; experiment: as §4; format: functional; method in brief: as §3; remark: listed apart in the source
[43] = species on record: Rattus norvegicus; experiment: as §2; format: functional; method in brief: as §3; remark: listed apart in the source
[44] = species on record: Rattus norvegicus; experiment: as §2; format: functional; method in brief: as §3; remark: listed apart in the source
[45] = species on record: Rattus norvegicus; experiment: as §2; format: functional; method in brief: as §3; remark: listed apart in the source
[46] = species on record: Rattus norvegicus; experiment: as §2; format: functional; method in brief: as §3; remark: listed apart in the source
[47] = species on record: Rattus norvegicus; experiment: as §4; format: functional; method in brief: as §3; remark: listed apart in the source
[48] = species on record: Rattus norvegicus; experiment: as §4; format: functional; method in brief: as §3; remark: listed apart in the source

SMILES | Injected dose/g [1] [%] | Injected dose/g [2] [%] | Injected dose/g [6] [%] | Injected dose/g [8] [%] | Injected dose/g [9] [%] | Injected dose/g [13] [%] | Injected dose/g [14] [%] | Injected dose/g [15] [%] | Injected dose/g [19] [%] | Injected dose/g [21] [%] | Injected dose/g [22] [%] | Injected dose/g [23] [%] | Injected dose/g [24] [%] | Injected dose/g [25] [%] | Injected dose/g [27] [%] | Injected dose/g [29] [%] | Injected dose/g [31] [%] | Injected dose/g [34] [%] | also measured
CCOC(=O)NCCOc1ccc(C(CC)C(CC)c2ccc(O)cc2)cc1 (stereo not drawn) | 5.3 | 1.6 | 6.2 | 0.81 | 5.1 | 1.1 | 2.1 | 5 | 2.5 | 6.5 | 8.5 | 2.9 | 1.3 | 7.8 | 1.3 | 2.1 | 3.5 | 2.4 | Tissue/Blood ratio [3]: 2.4; Tissue/Blood ratio [4]: 3.1; Tissue/Blood ratio [5]: 9.4; Tissue/Blood ratio [7]: 1.3; Tissue/Blood ratio [10]: 2.5; Tissue/Blood ratio [11]: 1.2; Tissue/Blood ratio [12]: 3.3; Tissue/Blood ratio [16]: 6.3; Tissue/Blood ratio [17]: 2.5; Tissue/Blood ratio [18]: 5.4; Tissue/Blood ratio [20]: 8; Tissue/Blood ratio [26]: 9; Tissue/Blood ratio [28]: 2.8; Tissue/Blood ratio [30]: 1.9; Tissue/Blood ratio [32]: 3.7; Tissue/Blood ratio [33]: 3
CCOC(=O)NC1CC[C@H]2[C@@H]3CCc4cc(O)ccc4[C@H]3CC[C@]12C (stereo partly drawn) | 21.6 | 3.6 | 7.8 | 0.9 | 6.1 | 1.6 | 5.1 | 4.5 | 6.5 | 14.3 | 9.4 | 4.2 | 1.3 | 12.8 | 3.2 | 3.1 | 7.4 | 2.3 | Ratio [35]: 6.2; Ratio [36]: 1.8; Ratio [37]: 2.8; Ratio [3]: 3.7; Ratio [38]: 2.7; Ratio [39]: 1.4; Ratio [40]: 9.4; Ratio [41]: 4.3; Ratio [42]: 6; Ratio [10]: 3.7; Ratio [43]: 9.1; Ratio [44]: 5.5; Ratio [45]: 4.8; Ratio [46]: 18; Ratio [47]: 9.1; Ratio [48]: 14.9
